Experimental data collected from several papers.
Protocols differ between the studies behind these lines.
Target: Mitogen-activated protein kinase 15 (MAPK15, Homo sapiens, UniProt Q8TD08)
Sequence (Q8TD08 1-544, as in one of the studies): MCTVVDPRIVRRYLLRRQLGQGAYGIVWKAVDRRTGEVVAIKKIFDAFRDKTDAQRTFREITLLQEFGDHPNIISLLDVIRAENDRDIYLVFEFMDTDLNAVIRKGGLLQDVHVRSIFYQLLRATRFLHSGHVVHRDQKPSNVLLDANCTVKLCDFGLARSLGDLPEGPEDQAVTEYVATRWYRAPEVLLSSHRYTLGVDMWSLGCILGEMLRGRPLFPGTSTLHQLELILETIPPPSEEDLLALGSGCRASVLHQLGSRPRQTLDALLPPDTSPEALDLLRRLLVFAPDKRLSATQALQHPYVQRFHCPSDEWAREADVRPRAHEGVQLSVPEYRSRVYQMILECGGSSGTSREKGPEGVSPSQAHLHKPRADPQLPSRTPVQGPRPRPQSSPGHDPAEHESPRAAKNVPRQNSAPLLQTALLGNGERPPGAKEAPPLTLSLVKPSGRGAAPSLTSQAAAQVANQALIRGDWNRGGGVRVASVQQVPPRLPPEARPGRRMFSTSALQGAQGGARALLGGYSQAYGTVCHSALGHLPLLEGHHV

SMILES	test	setting	measurement	value
Nc1nc(Nc2ccc(S(N)(=O)=O)cc2)sc1C(=O)c1ccccc1[N+](=O)[O-]	enzyme activity, inhibitor	0.1 µM	inhibition	73 to 75%
FC(F)(F)Oc1cccc(-c2cnc3ccc(-c4ccncc4)nn23)c1	enzyme activity, inhibitor, radiometric	1 µM	activity vs control	29%
Oc1cccc(-c2nc(N3CCOCC3)c3oc4ncccc4c3n2)c1	enzyme activity, inhibitor	10 µM	remaining activity	87%
O=C(Nc1cnn(-c2csc(C(=O)NC3COC3)c2)c1)Nc1c(F)cccc1Cl	enzyme activity, inhibitor	5 µM	remaining activity	108%
CC(C)(C)c1nc(-c2cccc(NS(=O)(=O)c3c(F)cccc3F)c2F)c(-c2ccnc(N)n2)s1	enzyme activity, inhibitor, radiometric	1 µM	remaining activity	80%
Cc1sc(C(=O)NC2COC2)cc1-n1cc(NC(=O)Nc2c(F)cccc2Cl)cn1	enzyme activity, inhibitor	10 µM	remaining activity	103%
CCC(=N\O)/C(C)=C/c1ccc(F)cc1	cell-free assay, competition with immobilised ligand	1 µM	remaining binding	95%
Cn1cnc(Br)c1C1=CN(c2ncnc3[nH]cnc23)CCS1	enzyme activity, inhibitor, radiometric	2 µM	inhibition	80.2%
C[C@@]1(Cc2ccc(C#N)cc2)C(=O)N(c2cc(Cl)cc(Cl)c2)c2ncc(C(=O)NC3(c4nc(C5CCC5)no4)CC3)n21	cell-free assay, competition with immobilised ligand	1 µM	remaining binding	100%
COc1cc(Nc2cnc(C#N)c(O[C@H](C)CN(C)C)n2)ncc1-c1cnn(C)c1	enzyme activity, inhibitor, radiometric	1 µM	remaining activity	101%
N#CC1(c2ccccn2)CCN(Cc2cc(C(=O)N3CCCC3)c(=O)n3ccccc23)CC1	cell-free assay, competition with immobilised ligand	1 µM	remaining binding	92%
Nc1nc(Nc2ccccc2)sc1C(=O)c1c(F)cccc1F	enzyme activity, inhibitor	10 µM	remaining activity	14%
O=C(Nc1cccnn1)N1CCC(=Cc2cccc(Oc3ccc(C(F)(F)F)cn3)c2)CC1	cell-free assay, competition with immobilised ligand	1 µM	remaining binding	83%
Cc1ccc(C(=O)Nc2ccc(CN3CCN(C)CC3)c(C(F)(F)F)c2)cc1C#Cc1cnc2cccnn12	enzyme activity, inhibitor	23.5 nM	remaining activity	77%
